From ChEMBL document CHEMBL1148984, “Bioactive compounds from the seeds of Punica granatum (pomegranate)” (2004)

What was measured:
[1] = system: Plasma; assay: Antioxidant activity against LDL-susceptible to oxidation in New Zealand White rabbit plasma assessed as increase in conjugated diene formation at 50 ug/mL after 30 mins; assay type: functional, Oryctolagus cuniculus
How it was run: (§1)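 LDL in phosphate-buffered KCl dialysis buffer (pH 7.4), dialysed 4 h at 4 °C in the dark and diluted to 0.25 mg LDL/mL (protein by Lowry, BSA standard). Compound (final 1.25, 2.5 or 5.0 × 10-5 g/mL) or saline vehicle preincubated ~30 min at 20 °C. Oxidation started with CuSO4 (final 5.0 µmol/L), 37 °C for 4 h. A234 monitored; conjugated diene increase = (A4h − A0h)/A0h × 100%.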

[2] = system: Plasma; assay: Antioxidant activity against LDL-susceptible to oxidation in New Zealand White rabbit plasma assessed as increase in conjugated diene formation at 25 ug/mL after 30 mins; assay type: functional, Oryctolagus cuniculus; how it was run: as §1
[3] = system: Plasma; assay: Antioxidant activity against LDL-susceptible to oxidation in New Zealand White rabbit plasma assessed as increase in conjugated diene formation at 12.5 ug/mL after 30 mins; assay type: functional, Oryctolagus cuniculus; how it was run: as §1
[4] = system: Brain; assay: Antioxidant activity against lipid peroxidation in Wistar rat brain assessed as inhibition of malondialdehyde release at 50 ug/mL by thiobarbituric acid method relative to control; assay type: functional, tissue-based; design: scale not given: the % may be the effect or the level left
How it was run: (§2)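 Male Wistar rat brain homogenised fresh (10% w/v) in 50 mM phosphate buffer, pH 7.4; protein by Lowry. Aliquots incubated 30 min at 37 °C with compound (final 1.25, 2.5 or 5.0 × 10-5 g/mL) or saline vehicle. Stopped with SDS, then TBA in HCl/acetic acid, boiled 15 min. Chromogen extracted into n-butanol–pyridine (15:1); A532 read against MDA standards.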

[5] = system: Brain; assay: Antioxidant activity against lipid peroxidation in Wistar rat brain assessed as inhibition of malondialdehyde release at 25 ug/mL by thiobarbituric acid method relative to control; assay type: functional, tissue-based; design: scale not given: the % may be the effect or the level left; how it was run: as §2
[6] = system: Brain; assay: Antioxidant activity against lipid peroxidation in Wistar rat brain assessed as inhibition of malondialdehyde release at 12.5 ug/mL by thiobarbituric acid method relative to control; assay type: functional, tissue-based; design: scale not given: the % may be the effect or the level left; how it was run: as §2

Row | SMILES | Conjugated diene increase [1] [%] | Activity [2] [%] | Activity [3] [%] | Activity [4] [%] | Activity [5] [%] | Activity [6] [%]
1 | COc1c(O)cc2c(=O)oc3c(OC)c(O)cc4c(=O)oc1c2c34 | 20.4 | 28.9 | 27 | 28.1 | 20.1 | 21.8
2 | O=C1O[C@H]([C@@H](O)CO)C(O)=C1O [ASCORBIC ACID] |  |  | 3.7 |  |  | 50.1
3 | COc1cc2c(=O)oc3c(OC)c(O)cc4c(=O)oc(c1OC)c2c34 | 21 | 27.2 | 29.8 | 31.1 | 24.6 | 18.3
4 | COc1cc(/C=C/CO[C@@H]2O[C@H](CO[C@@H]3OC[C@](O)(CO)[C@H]3O)[C@@H](O)[C@H](O)[C@H]2O)cc(OC)c1O | 12.2 | 14.4 | 17.6 | 32.1 | 29.8 | 26.5
5 | COc1cc(/C=C/CO[C@@H]2O[C@H](CO[C@@H]3OC[C@](O)(CO)[C@H]3O)[C@@H](O)[C@H](O)[C@H]2O)ccc1O | 7.3 | 10.5 | 15.4 | 35.6 | 32.4 | 28.9
